An excerpt weighted towards active compounds, which were near 9.8% of everything screened.
PMI activator – phosphomannose isomerase (human) activation. purified human PMI, coupled resazurin fluorescence, 20 min; active compounds read high; 1 = vehicle control, 0 substrate-free wells. activation factor at 20 µM. 190,000 tested, 0.005% active;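 active = activation factor of 2 or more at 20 µM, relative to plate controls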
Target sequence (P34949 whole entry, looked up): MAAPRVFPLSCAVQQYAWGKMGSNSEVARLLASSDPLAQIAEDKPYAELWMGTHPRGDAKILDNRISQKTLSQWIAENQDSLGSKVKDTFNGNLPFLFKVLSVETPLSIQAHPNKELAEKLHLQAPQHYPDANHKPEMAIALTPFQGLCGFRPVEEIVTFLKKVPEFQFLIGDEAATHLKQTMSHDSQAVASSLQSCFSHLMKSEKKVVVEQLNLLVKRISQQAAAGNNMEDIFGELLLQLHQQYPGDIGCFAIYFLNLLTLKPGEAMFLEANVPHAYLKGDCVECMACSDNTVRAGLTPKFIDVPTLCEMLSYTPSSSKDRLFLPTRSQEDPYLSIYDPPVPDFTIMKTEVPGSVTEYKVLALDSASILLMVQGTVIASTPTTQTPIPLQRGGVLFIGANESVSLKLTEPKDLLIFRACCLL
Rad51 HR inh – Rad51 (human) homologous recombination inhibition; 200,000 tested, 0.085% active; hRad51 DNA strand exchange, fluorescence dequenching; inhibition, % at 10 µM; Q06609;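 active = inhibition above 40% at the single screening dose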;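 also: 0% = DMSO control wells and 100% = blanks with heterologous ssDNA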
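Test system: preformed human Rad51 ssDNA filaments; also added: Donor/quencher-labelled 47-bp dsDNA substrate; doses: 10 µM final, single point; times: 37 °C 15-min filament assembly, 30-min compound preincubation, 15-min exchange; detection: FRET fluorescence dequenching, excitation 485 nm, emission 520 nm; read-out basis: Fluorescence-based percent inhibition, control- and blank-normalised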
m-calpain inh – inhibitors of pig calpain II. purified calpain II, fluorogenic peptide substrate, 30 min. inhibition, % at 16 µM. 220,000 tested, 0.37% active;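 active = inhibition above about 50%, limit read from the data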
WT yeast gro inh – growth inhibition of WT yeast, mitochondrial fusion screen; 190,000 tested, 2.1% active; inhibition, % at 10 µM; AID 1362; mitochondrial fusion phenotypic screen, WT strain; in the data active = inhibition above about 58%; tested in S. cerevisiae
PMI act hi M6P – activators of human phosphomannose isomerase at near-saturating mannose 6-phosphate | 190,000 tested, 0.34% active | activation factor at 20 µM | P34949 | coupled PMI enzyme assay, resazurin fluorescence, 20 min; active compounds read high; 1 = untreated enzyme, 0 = substrate-free blank;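 active = activation factor of 2 or more at 20 µM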
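Test system: human phosphomannose isomerase with PGI, G6PDH, diaphorase coupling enzymes; Amount: PMI at 15 ng/mL final; Reagent: Mannose-6-phosphate 1.0 mM (near-saturating) plus 0.22 mM NADP+; Timing: 20 min, room temperature; Technique: resorufin fluorescence at Ex 544/Em 590 nm; Dosing: 20 µM single dose.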
Lmaj promast – inhibitors of Leishmania major promastigote growth | 200,000 tested, 9% active | inhibition, % at 10 µM | Leishmania major promastigotes, resazurin fluorescence viability | AID 1063; in the data active = inhibition above about 50%;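 also: promastigotes grown with compound for 44 hours at 28 °C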
* marks the source's active call; other numbers are inactive results; · = no result shown.

SMILES	PMI activator	Rad51 HR inh	m-calpain inh	WT yeast gro inh	PMI act hi M6P	Lmaj promast
CCN1CCN(C(=S)Nc2ccc3nc4n(c(=O)c3c2)CCCCC4)CC1	1	7	0	-8	1	-6
COc1ccc(-c2cnnc(N/N=C/c3ccc(O)c(OC)c3)n2)cc1	1	-7	15	20	1	54*
O=C(CN1CCc2ccccc21)NN1CC(=O)N(c2ccc(Cl)cc2)CC1=O	·	-6	26	·	·	·
CCSC1=C(C#N)C(c2ccccc2Cl)C(C(=O)c2cccs2)C(O)(C(F)(F)F)N1 (stereo not drawn)	0.9	-2	8	42	0.9	17
Cc1nonc1CN(C)C(=O)CC1C(=O)NCCN1Cc1ccc(F)c(F)c1 (stereo not drawn)	0.9	-3	-34	-1	0.7	-14
Cc1ccc2c(CN3CCN(CCO)CC3)cc(=O)oc2c1C	0.9	3	2	5	1	55*
O=C(NCc1ccc(Cl)cc1)C1CCN(S(=O)(=O)c2cc([N+](=O)[O-])ccc2Cl)CC1	1	-4	18	-21	1.1	80*
COc1ccc(Cl)cc1C(=O)Nc1ccc(CN2CCCCC2)cc1	1	2	-3	-8	0.9	98*
Cc1ccc(OCC(=O)c2cc(C)n(C)c2C)c([N+](=O)[O-])n1	0.8	0	-11	6	0.6	53*
CC(OC(=O)c1cc(S(=O)(=O)N(C)c2ccccc2)ccc1Cl)C(=O)Nc1ccc2c(c1)OCCO2 (stereo not drawn)	1	3	-1	15	1	65*
CN(C(=O)CSc1nc2c(c(=O)[nH]1)CCC2)c1ccccc1	0.9	2	-22	8	0.9	-7
CCCCCc1c(C)nc(Nc2nc(C)c3cc(OC)ccc3n2)[nH]c1=O	0.9	9	-149	-15	0.9	99*
CCOC1OC(=O)C(Cl)=C1Nc1ccc(C)cc1C (stereo not drawn)	1	18	21	6	1.1	1
CC1(C)Cc2c(sc(NC(=O)c3ccc4ncsc4c3)c2C(N)=O)C(C)(C)N1	1	2	7	-9	0.8	78*
CCCCOc1ccc(CCC(=O)N/N=C/c2ccco2)cc1	·	7	-3	·	·	·
C/C(=N\N1C(=O)c2ccccc2NC1c1ccccc1)c1ccccc1O (stereo not drawn)	1	-4	-24	-6	1	-7
CSc1ccccc1NC(=O)CN(C)C(C)C(=O)Nc1ccc(C#N)cc1 (stereo not drawn)	1	-2	7	14	1	56*
Cc1sc2ncnc(SCc3ccc(C(=O)O)cc3)c2c1C	1.1	·	-8	1	1	-4
CCCCCN1C=CC(=C2C(=O)c3ccccc3C2=O)C=C1	1.2	·	15	58*	1	12
Cc1ccc(C)c2[nH]c(=O)c(CN(CCCN(C)C)C(=O)NCc3ccccc3)cc12	0.9	-9	-18	-7	0.9	·
CCCCCCCCOC(=O)CCc1c(C)[nH]c(=S)[nH]c1=O	0.9	-13	17	10	0.9	-4
Cc1ccccc1OCC(O)CN1CCCCC1 (stereo not drawn)	·	4	-19	-12	·	13
O=C(OCCCN1CCCC1)C1(c2ccccc2)CCCC1	0.9	-6	8	7	0.9	100*
COc1ccc(-c2nn(C)c(=O)c3ccccc23)cc1NC(=O)Cn1nc(-c2ccccc2)c2ccccc2c1=O	0.8	-2	-252	6	0.9	65*
O=C(CSc1ncn[nH]1)N1N=C2/C(=C/c3ccccc3)CCCC2C1c1ccccc1 (stereo not drawn)	1	0	20	10	1.2	6
SMILES	PMI activator	Rad51 HR inh	m-calpain inh	WT yeast gro inh	PMI act hi M6P	Lmaj promast
CC1CCN(Cc2ccc(NC(=O)C3CCN(c4nnc(-n5cccc5)s4)CC3)cc2)CC1	0.9	4	-14	12	0.9	92*
CC(=O)c1cccc(NC(=O)Cn2nc(-c3ccc(Cl)cc3)ccc2=O)c1	0.9	-2	-31	-22	0.9	-7
O=[N+]([O-])c1ccccc1-c1cc(-c2ccccc2O)n[nH]1	0.7	5	7	3	0.7	58*
CCOC(=O)Cc1csc(NC(=S)NC(=O)CC(C)C)n1	1.1	-2	36	22	1.1	54*
COc1ccc(S(=O)(=O)Nc2ccccc2OC)cc1NC(=O)CC1CC2CCC1C2 (stereo not drawn)	0.9	3	4	-18	0.9	100*
O=C(Nc1nc(-c2ccccn2)cs1)c1ccc2c(c1)OCCO2	1	·	-12	69*	1.2	99*
COc1cc2c(cc1OC)C1(CCCC1)CNC2c1cccc([N+](=O)[O-])c1 (stereo not drawn)	0.9	6	5	10	1	17
CC(C)(C)CC(=O)NCCCCCCNC(=O)CC(C)(C)C	1.1	4	-10	-15	1.1	-3
CCOC(=O)c1c(NC(=O)CSc2nc3cccnc3n2C)sc(C(C)=O)c1C	0.9	-8	-61	-5	0.9	-4
COc1ccc(NC(=S)Nc2cc(S(=O)(=O)N3CCCCC3)ccc2OC)cc1	0.9	8	36	4	0.8	91*
CC1CN(S(=O)(=O)c2cccc(C(=O)Nc3ccc4c(c3)CCC4)c2)CC(C)O1 (stereo not drawn)	0.8	-1	8	22	0.8	85*
Cc1ccc(C(C(=O)NC2CCCC2)N(C(=O)Cc2cccs2)c2ccc(C)c(C)c2)o1 (stereo not drawn)	0.8	-3	63*	63*	0.8	19
CN1CCN(c2ccc(Cl)cc2NC(=O)c2cccc(S(=O)(=O)N(C)C)c2)CC1	0.9	4	-1	9	0.9	99*
C=Cc1ccc2c(c1)N(C)C(=C)S2	0.6	-2	2	-2	1.2	-6
O=[N+]([O-])c1ccc(N/N=C/c2c[nH]c3ccccc23)c(S(=O)(=O)Nc2ccc(Cl)cc2)c1	1	·	-16	95*	1.1	24
Cc1ccsc1C(=O)Nc1nnc(-c2ccco2)o1	1	-38	-13	2	1	88*
CCCOc1ccc(Cc2c(Cl)nc(SC)nc2OC)cc1	0.8	·	1	38	0.8	-3
CCCCC(=O)Nc1ccc(NC(=O)c2ccccc2[N+](=O)[O-])cc1OC	0.9	3	-4	-5	1.1	38
CSc1ccc(CCNC(=O)c2cc(C)nn2-c2ccccc2)cc1	·	-13	-5	·	·	·
O=C(N/N=C/c1ccncc1)c1ccccc1OCc1ccc(Br)cc1	1	-9	6	9	1.1	100*

Screening data deposited in PubChem by several laboratories.
